ChEMBL document CHEMBL2346497, “Synthesis of novel cognition enhancers with pyrazolo[5,1-c][1,2,4]benzotriazine core acting at γ-aminobutyric acid type A (GABA(A)) receptor” (Bioorg Med Chem, 2013)
Active and inactive are the calls of the source. The rule behind the calls is not given here.

Tests used:
[1] = target: T1, GABA-A receptor; alpha-1/beta-2/gamma-2 (Homo sapiens, UniProt P14867+P18507+P47870); test: Displacement of [3H]Ro15-1788 from recombinant GABA-A alpha1beta2gamma2 receptor benzodiazepine binding site (unknown origin) after 1 hr; assay type: protein-complex assay
T1 sequence (P14867 whole entry): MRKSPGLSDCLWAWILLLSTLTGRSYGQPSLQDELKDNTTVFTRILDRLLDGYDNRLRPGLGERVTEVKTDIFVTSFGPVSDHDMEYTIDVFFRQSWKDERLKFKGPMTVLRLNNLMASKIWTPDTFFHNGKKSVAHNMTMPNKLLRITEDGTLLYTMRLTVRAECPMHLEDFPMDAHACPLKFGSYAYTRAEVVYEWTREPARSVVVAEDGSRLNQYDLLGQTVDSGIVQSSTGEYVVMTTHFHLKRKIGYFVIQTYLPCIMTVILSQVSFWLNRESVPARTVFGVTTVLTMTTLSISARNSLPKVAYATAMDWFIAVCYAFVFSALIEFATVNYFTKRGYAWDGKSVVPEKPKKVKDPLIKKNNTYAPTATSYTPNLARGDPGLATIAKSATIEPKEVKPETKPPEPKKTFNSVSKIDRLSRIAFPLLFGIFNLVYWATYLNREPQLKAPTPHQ
T1 sequence (P47870 whole entry): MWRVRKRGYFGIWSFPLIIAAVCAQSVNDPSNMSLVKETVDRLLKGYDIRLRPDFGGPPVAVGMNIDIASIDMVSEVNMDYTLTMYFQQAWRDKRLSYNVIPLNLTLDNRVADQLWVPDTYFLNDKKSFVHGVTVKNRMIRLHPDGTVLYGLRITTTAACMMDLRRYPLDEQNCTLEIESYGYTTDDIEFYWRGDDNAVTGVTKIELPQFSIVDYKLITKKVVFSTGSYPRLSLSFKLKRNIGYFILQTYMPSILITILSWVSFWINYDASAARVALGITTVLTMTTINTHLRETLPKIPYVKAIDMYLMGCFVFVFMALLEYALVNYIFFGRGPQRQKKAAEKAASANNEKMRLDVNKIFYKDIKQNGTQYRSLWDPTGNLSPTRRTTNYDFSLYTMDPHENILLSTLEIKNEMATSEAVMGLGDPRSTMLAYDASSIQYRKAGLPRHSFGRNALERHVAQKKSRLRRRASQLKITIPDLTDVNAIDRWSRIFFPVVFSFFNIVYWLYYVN
T1 sequence (P18507 whole entry): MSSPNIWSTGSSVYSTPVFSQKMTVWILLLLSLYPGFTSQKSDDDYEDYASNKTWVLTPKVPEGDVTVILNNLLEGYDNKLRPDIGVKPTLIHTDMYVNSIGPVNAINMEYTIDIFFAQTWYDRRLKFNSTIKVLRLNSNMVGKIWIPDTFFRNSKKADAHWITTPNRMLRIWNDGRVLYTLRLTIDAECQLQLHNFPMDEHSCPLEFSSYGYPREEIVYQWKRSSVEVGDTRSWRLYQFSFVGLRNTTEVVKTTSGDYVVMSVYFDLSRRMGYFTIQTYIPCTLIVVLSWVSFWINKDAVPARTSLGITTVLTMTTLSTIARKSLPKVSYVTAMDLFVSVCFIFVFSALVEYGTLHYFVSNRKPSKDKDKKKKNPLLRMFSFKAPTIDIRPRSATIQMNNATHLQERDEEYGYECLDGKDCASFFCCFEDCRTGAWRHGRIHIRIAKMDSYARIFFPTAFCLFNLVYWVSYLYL
How it was run: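 Membranes came from clonal mammalian cell lines expressing α1β2γ2, α2β2γ2 or α5β3γ2 receptors, grown in MEM/EBSS with 10% FCS at 37 °C. Membranes were resuspended in 10 mM potassium phosphate, pH 7.4, with 100 mM KCl. Assays used 1–2 nM [3H]Ro15-1788 and test compound from 10^-9 to 10^-5 M, at least six concentrations. Diazepam at 10^-5 M defined nonspecific binding. Incubation ran 1 h at 4 °C. Single-point % inhibition was measured at 10 µM, and Ki by curve fitting; n = 5, in duplicate.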

[2] = test system: Rattus norvegicus; test: Procognitive effect in Harlan Wistar rat assessed as decrease in exploring time of unfamiliar rat during social investigatory behaviour at 1 to 10 mg/kg, po administered 30 mins prior to testing measured for 5 mins by social learning test relative to control; assay type: functional, organism-based
[3] = test system: Rattus norvegicus; test: Induction of acetylcholine release in Harlan Wistar rat parietal cortex at 10 mg/kg, ip after 60 to 80 mins by microdialysis method; assay type: functional, organism-based; design: dose 10 mg/kg
How it was run: (§1)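 Microdialysis in the parietal cortex of male Wistar rats, with a horizontal tube implanted at AP 0.5 mm and H 2.3 mm from bregma. One day after surgery the tube was perfused with Ringer containing physostigmine. After a 1 h settling period, 20-min fractions were collected into HCl. Drug was given ip in 1% CMC at time 0. ACh was measured by HPLC with electrochemical detection, n = 6 rats.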

[4] = Displacement of [3H]Ro15-1788 from GABA-A receptor benzodiazepine binding site in bovine cerebral cortex membranes after 1 hr; assay type: cell membranes, Bos taurus, Membrane
[5] = test system: Mus musculus; test: Neurotoxicity in CD1 albino mouse assessed as decrease in number of falls from rotating rod at 10 mg/kg, po by rota-rod test relative to control; assay type: toxicity, organism-based; design: dose 10 mg/kg, route oral; details: in vivo, TDE = time-dependent effect
How it was run: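 Motor coordination was tested on a rota-rod turning at 24 rpm in male CD-1 mice dosed po in 1% CMC. Falls within 30 s were counted at a pretest and at 15, 30, 45 and 60 min after dosing. Each value is the mean of five mice, compared with CMC-treated controls.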

[6] = target: T2, Gamma-aminobutyric acid receptor subunit alpha-5 (Homo sapiens) (UniProt P31644); test: Displacement of [3H]Ro15-1788 from recombinant GABA-A alpha5beta2gamma2 receptor benzodiazepine binding site (unknown origin) at 10 uM after 1 hr relative to control
T2 sequence (whole entry): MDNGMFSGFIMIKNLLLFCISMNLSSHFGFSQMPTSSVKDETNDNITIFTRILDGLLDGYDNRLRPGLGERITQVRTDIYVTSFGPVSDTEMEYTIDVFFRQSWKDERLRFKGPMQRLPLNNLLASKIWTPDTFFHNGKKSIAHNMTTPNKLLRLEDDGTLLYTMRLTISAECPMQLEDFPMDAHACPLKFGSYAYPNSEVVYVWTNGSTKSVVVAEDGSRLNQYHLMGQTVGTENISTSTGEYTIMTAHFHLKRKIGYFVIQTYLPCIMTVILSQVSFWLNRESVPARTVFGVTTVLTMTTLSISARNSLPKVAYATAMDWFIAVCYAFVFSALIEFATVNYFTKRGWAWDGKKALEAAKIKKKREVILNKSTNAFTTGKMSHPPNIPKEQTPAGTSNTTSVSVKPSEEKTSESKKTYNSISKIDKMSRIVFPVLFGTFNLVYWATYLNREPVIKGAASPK

[7] = test system: Rattus norvegicus; test: Procognitive effect in Harlan Wistar rat assessed as exploring time of familiar rat during social investigatory behaviour at 3 mg/kg, po administered 30 mins prior to testing measured for 5 mins by social learning test (reference value: 27.6 secs); assay type: functional
[8] = test system: Rattus norvegicus; test: Induction of acetylcholine release in Harlan Wistar rat parietal cortex at 10 mg/kg, ip measured within 120 mins by microdialysis method; assay type: functional, organism-based; design: dose 10 mg/kg; how it was run: as §1

Ki [1]: 22.7 nM
Ki [4]: 24.1 nM
inhibition [6]: 36%
Structure (SMILES): Cc1cnn2c1n[n+]([O-])c1ccc(OCc3ccncc3)cc12
Activity [2]: inactive
Activity [3]: Active
Activity [5]: tde
Time [7]: 43.2 s
Activity [8]: inactive
